Test results from paper PMC8524144 (International Journal of Pharmaceutics: X, 2021).

What was measured:
[1] = SBTI at the levels found in the tested formulations; ref Hernández-Ledesma and Hsieh, 2017; Burshtein et al. 2018b; cited from earlier work
aminopeptidase N = details: ref Werle et al. (2006); cited from earlier work
elastase = details: ref Werle et al. (2006); cited from earlier work
[2] = tested on: membrane-bound peptidases; details: ref Werle et al. (2006); cited from earlier work
trypsin = details: ref Werle et al. (2006); cited from earlier work
pepsin = details: ref Werle et al. (2006); cited from earlier work
[3] = In vitro stability of hPTH; type: physicochemical
Summary of the method: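 Peptide (1.0 mg teriparatide acetate per mL in 50 mM Tris, pH 6.5, no SBTI) mixed 1:1 with enzyme-free Tris buffer and incubated at 37 °C with shaking. Samples were taken at 2, 5, 10, 15, 30 and 60 min and quenched with an equal volume of 0.5% TFA. A zero-time mix served as 100%. Peptide was measured by C18 HPLC-UV. Run in duplicate.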

chymotrypsin = details: ref Werle et al. (2006); cited from earlier work
[4] = 50 mM Tris buffer without protease, pH 6.5

Compound	tolerability in human trials [1]	effect of aminopeptidase N on the degradation of hPTH(1–34) (aminopeptidase N)	effect of elastase on the degradation of hPTH(1–34) (elastase)	effect of membrane-bound peptidases on the degradation of hPTH(1–34) [2]	degradation by GIT protease trypsin (trypsin)	degradation by GIT protease pepsin (pepsin)	remaining at 0.25 h, 0.5 mg/mL [3, 4] [%]	remaining at 0.5 h, 0.5 mg/mL [3, 4] [%]	remaining at 1 h, 0.5 mg/mL [3, 4] [%]	stability of hPTH(1–34) alone ([3]; no protease, no SBTI, 50 mM Tris buffer pH 6.5, 37 °C, HPLC-UV, n = 2)	degradation by GIT protease chymotrypsin (chymotrypsin)
soybean trypsin inhibitor [SBTI]	well tolerated										
CC[C@H](C)[C@H](NC(=O)[C@H](CCC(=O)O)NC(=O)[C@H](CO)NC(=O)[C@@H](NC(=O)[C@@H](N)CO)C(C)C)C(=O)N[C@@H](CCC(N)=O)C(=O)N[C@@H](CC(C)C)C(=O)N[C@@H](CCSC)C(=O)N[C@@H](Cc1cnc[nH]1)C(=O)N[C@@H](CC(N)=O)C(=O)N[C@@H](CC(C)C)C(=O)NCC(=O)N[C@@H](CCCCN)C(=O)N[C@@H](Cc1cnc[nH]1)C(=O)N[C@@H](CC(C)C)C(=O)N[C@@H](CC(N)=O)C(=O)N[C@@H](CO)C(=O)N[C@@H](CCSC)C(=O)N[C@@H](CCC(=O)O)C(=O)N[C@@H](CCCN=C(N)N)C(=O)N[C@H](C(=O)N[C@@H](CCC(=O)O)C(=O)N[C@@H](Cc1c[nH]c2ccccc12)C(=O)N[C@@H](CC(C)C)C(=O)N[C@@H](CCCN=C(N)N)C(=O)N[C@@H](CCCCN)C(=O)N[C@@H](CCCCN)C(=O)N[C@@H](CC(C)C)C(=O)N[C@@H](CCC(N)=O)C(=O)N[C@@H](CC(=O)O)C(=O)N[C@H](C(=O)N[C@@H](Cc1cnc[nH]1)C(=O)N[C@@H](CC(N)=O)C(=O)N[C@@H](Cc1ccccc1)C(=O)O)C(C)C)C(C)C [hPTH(1–34), teriparatide]		very limited effect	very limited effect	very limited effect	rapidly degraded	rapidly degraded	100	100	100	stable for at least one hour	rapidly degraded
